Experimental data as given in ChEMBL document CHEMBL3046615, “Isolation of nematicidal compounds from Tagetes patula L. yellow flowers: structure-activity relationship studies against cyst nematode Heterodera zeae infective stage larvae” (2011).
Calls of active or inactive are those of the source. The rule behind the calls is not given here.

Tests used:
Heterodera zeae [1] = assay: Nematicidal activity against Heterodera zeae infective stage larvae assessed as nematode mortality at 5% under dark conditions measured 5 to 60 min post dose by stereoscopic microscopy; assay type: functional, organism-based
Summary of the method: (§1)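 H. zeae freshly hatched second-stage juveniles, 100 per plate, three replicates, at 28 ± 2 °C under light or in a dark box. Dilutions are % of a stock: 30 mg/mL for extracts/fractions, 1 mg/mL for pure compounds. Methanol-, DMSO- or water-soluble samples were tested in glass cavity blocks. Petroleum ether-soluble samples were air-dried in the block and covered with agar pieces bearing cultured larvae. Mortality was followed over 5–60 min; each value is the mean of three experiments.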

Heterodera zeae [2] = assay: Nematicidal activity against Heterodera zeae infective stage larvae assessed as nematode mortality at 0.125% under dark conditions measured 72 hr post dose by stereoscopic microscopy; assay type: functional
Summary of the method: (§2)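 Freshly hatched H. zeae second-stage juveniles, 100 per Petri plate, three replicates. Samples in MeOH, DMSO or water were tested in glass cavity blocks; petroleum ether samples were dried onto the block and larvae transferred on agar pieces. Percentages are dilutions of 30 mg/mL stocks (extracts/fractions) or 1 mg/mL stocks (pure compounds). Incubated at 28 ± 2 °C in light or dark box; mortality averaged over three replicates.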

Heterodera zeae [3] = assay: Nematicidal activity against Heterodera zeae infective stage larvae assessed as nematode mortality at 2% under light conditions measured 5 to 60 min post dose by stereoscopic microscopy; assay type: functional, organism-based; summary of the method: as §1
Heterodera zeae [4] = assay: Nematicidal activity against Heterodera zeae infective stage larvae assessed as nematode mortality at 2% under dark conditions measured 5 to 60 min post dose by stereoscopic microscopy; assay type: functional, organism-based; summary of the method: as §1
Heterodera zeae [5] = assay: Nematicidal activity against Heterodera zeae infective stage larvae assessed as nematode mortality at 1% under dark conditions measured 5 to 60 min post dose by stereoscopic microscopy; assay type: functional, organism-based; summary of the method: as §1
Heterodera zeae [6] = assay: Nematicidal activity against Heterodera zeae infective stage larvae assessed as nematode mortality at 0.25% under light conditions measured 48 hr post dose by stereoscopic microscopy; assay type: functional; summary of the method: as §2
Heterodera zeae [7] = assay: Nematicidal activity against Heterodera zeae infective stage larvae assessed as nematode mortality at 0.5% under dark conditions measured 24 hr post dose by stereoscopic microscopy; assay type: functional; summary of the method: as §2
Heterodera zeae [8] = assay: Nematicidal activity against Heterodera zeae infective stage larvae assessed as nematode mortality at 5% under light conditions measured 5 to 60 min post dose by stereoscopic microscopy; assay type: functional, organism-based; summary of the method: as §1
Heterodera zeae [9] = assay: Nematicidal activity against Heterodera zeae infective stage larvae assessed as nematode mortality at 0.25% under light conditions measured 24 hr post dose by stereoscopic microscopy; assay type: functional; summary of the method: as §2
Heterodera zeae [10] = assay: Nematicidal activity against Heterodera zeae infective stage larvae assessed as nematode mortality at 0.5% under light conditions measured 48 hr post dose by stereoscopic microscopy; assay type: functional; summary of the method: as §2
Heterodera zeae [11] = assay: Nematicidal activity against Heterodera zeae infective stage larvae assessed as nematode mortality at 0.125% under dark conditions measured 5 to 60 min post dose by stereoscopic microscopy; assay type: functional, organism-based; summary of the method: as §1
Heterodera zeae [12] = assay: Nematicidal activity against Heterodera zeae infective stage larvae assessed as nematode mortality at 0.5% under light conditions measured 5 to 60 min post dose by stereoscopic microscopy; assay type: functional, organism-based; summary of the method: as §1
Heterodera zeae [13] = assay: Nematicidal activity against Heterodera zeae infective stage larvae assessed as nematode mortality at 0.5% under dark conditions measured 48 hr post dose by stereoscopic microscopy; assay type: functional; summary of the method: as §2
Heterodera zeae [14] = assay: Nematicidal activity against Heterodera zeae infective stage larvae assessed as nematode mortality at 1% under dark conditions measured 24 hr post dose by stereoscopic microscopy; assay type: functional; summary of the method: as §2
Heterodera zeae [15] = assay: Nematicidal activity against Heterodera zeae infective stage larvae assessed as nematode mortality at 0.25% under dark conditions measured 72 hr post dose by stereoscopic microscopy; assay type: functional; summary of the method: as §2
Heterodera zeae [16] = assay: Nematicidal activity against Heterodera zeae infective stage larvae assessed as nematode mortality at 1% under dark conditions measured 48 hr post dose by stereoscopic microscopy; assay type: functional; summary of the method: as §2
Heterodera zeae [17] = assay: Nematicidal activity against Heterodera zeae infective stage larvae assessed as nematode mortality at 1% under dark conditions measured 72 hr post dose by stereoscopic microscopy; assay type: functional; summary of the method: as §2
Heterodera zeae [18] = assay: Nematicidal activity against Heterodera zeae infective stage larvae assessed as nematode mortality at 0.25% under light conditions measured 72 hr post dose by stereoscopic microscopy; assay type: functional; summary of the method: as §2
Heterodera zeae [19] = assay: Nematicidal activity against Heterodera zeae infective stage larvae assessed as nematode mortality at 0.125% under light conditions measured 72 hr post dose by stereoscopic microscopy; assay type: functional; summary of the method: as §2
Heterodera zeae [20] = assay: Nematicidal activity against Heterodera zeae infective stage larvae assessed as nematode mortality at 0.5% under light conditions measured 72 hr post dose by stereoscopic microscopy; assay type: functional; summary of the method: as §2
Heterodera zeae [21] = assay: Nematicidal activity against Heterodera zeae infective stage larvae assessed as nematode mortality at 0.25% under dark conditions measured 5 to 60 min post dose by stereoscopic microscopy; assay type: functional, organism-based; summary of the method: as §1
Heterodera zeae [22] = assay: Nematicidal activity against Heterodera zeae infective stage larvae assessed as nematode mortality at 0.5% under dark conditions measured 5 to 60 min post dose by stereoscopic microscopy; assay type: functional, organism-based; summary of the method: as §1
Heterodera zeae [23] = assay: Nematicidal activity against Heterodera zeae infective stage larvae assessed as nematode mortality at 0.25% under dark conditions measured 24 hr post dose by stereoscopic microscopy; assay type: functional; summary of the method: as §2
Heterodera zeae [24] = assay: Nematicidal activity against Heterodera zeae infective stage larvae assessed as nematode mortality at 1% under light conditions measured 72 hr post dose by stereoscopic microscopy; assay type: functional; summary of the method: as §2
Heterodera zeae [25] = assay: Nematicidal activity against Heterodera zeae infective stage larvae assessed as nematode mortality at 0.125% under dark conditions measured 48 hr post dose by stereoscopic microscopy; assay type: functional; summary of the method: as §2
Heterodera zeae [26] = assay: Nematicidal activity against Heterodera zeae infective stage larvae assessed as nematode mortality at 0.125% under dark conditions measured 24 hr post dose by stereoscopic microscopy; assay type: functional; summary of the method: as §2
Heterodera zeae [27] = assay: Nematicidal activity against Heterodera zeae infective stage larvae assessed as nematode mortality at 0.5% under dark conditions measured 72 hr post dose by stereoscopic microscopy; assay type: functional; summary of the method: as §2
Heterodera zeae [28] = assay: Nematicidal activity against Heterodera zeae infective stage larvae assessed as nematode mortality at 0.125% under light conditions measured 5 to 60 min post dose by stereoscopic microscopy; assay type: functional, organism-based; summary of the method: as §1
Heterodera zeae [29] = assay: Nematicidal activity against Heterodera zeae infective stage larvae assessed as nematode mortality at 0.25% under light conditions measured 5 to 60 min post dose by stereoscopic microscopy; assay type: functional, organism-based; summary of the method: as §1
Heterodera zeae [30] = assay: Nematicidal activity against Heterodera zeae infective stage larvae assessed as nematode mortality at 1% under light conditions measured 5 to 60 min post dose by stereoscopic microscopy; assay type: functional, organism-based; summary of the method: as §1
Heterodera zeae [31] = assay: Nematicidal activity against Heterodera zeae infective stage larvae assessed as nematode mortality at 0.125% under light conditions measured 24 hr post dose by stereoscopic microscopy; assay type: functional; summary of the method: as §2
Heterodera zeae [32] = assay: Nematicidal activity against Heterodera zeae infective stage larvae assessed as nematode mortality at 1% under light conditions measured 24 hr post dose by stereoscopic microscopy; assay type: functional; summary of the method: as §2
Heterodera zeae [33] = assay: Nematicidal activity against Heterodera zeae infective stage larvae assessed as nematode mortality at 0.5% under light conditions measured 24 hr post dose by stereoscopic microscopy; assay type: functional; summary of the method: as §2
Heterodera zeae [34] = assay: Nematicidal activity against Heterodera zeae infective stage larvae assessed as nematode mortality at 0.125% under light conditions measured 48 hr post dose by stereoscopic microscopy; assay type: functional; summary of the method: as §2
Heterodera zeae [35] = assay: Nematicidal activity against Heterodera zeae infective stage larvae assessed as nematode mortality at 1% under light conditions measured 48 hr post dose by stereoscopic microscopy; assay type: functional; summary of the method: as §2
Heterodera zeae [36] = assay: Nematicidal activity against Heterodera zeae infective stage larvae assessed as nematode mortality at 0.25% under dark conditions measured 48 hr post dose by stereoscopic microscopy; assay type: functional; summary of the method: as §2

| SMILES | Activity (Heterodera zeae [1]) | mortality (Heterodera zeae [2]) [%] | Activity (Heterodera zeae [3]) | Activity (Heterodera zeae [4]) | Activity (Heterodera zeae [5]) | mortality (Heterodera zeae [6]) [%] | mortality (Heterodera zeae [7]) [%] | Activity (Heterodera zeae [8]) | mortality (Heterodera zeae [9]) [%] | mortality (Heterodera zeae [10]) [%] | Activity (Heterodera zeae [11]) | Activity (Heterodera zeae [12]) | mortality (Heterodera zeae [13]) [%] | mortality (Heterodera zeae [14]) [%] | mortality (Heterodera zeae [15]) [%] | mortality (Heterodera zeae [16]) [%] | mortality (Heterodera zeae [17]) [%] | mortality (Heterodera zeae [18]) [%] | mortality (Heterodera zeae [19]) [%] | mortality (Heterodera zeae [20]) [%] | further results |
| --- | --- | --- | --- | --- | --- | --- | --- | --- | --- | --- | --- | --- | --- | --- | --- | --- | --- | --- | --- | --- | --- |
| CCCCCCCCCCCCCC(=O)O [MYRISTIC ACID] | inactive | 50 | inactive | inactive | inactive | 20 | 50 | inactive | 20 | 30 | inactive | inactive | 50 | 50 | 80 | 60 | 90 | 50 | 40 | 50 | Activity (Heterodera zeae [21]): inactive; Activity (Heterodera zeae [22]): inactive; mortality (Heterodera zeae [23]): 30%; mortality (Heterodera zeae [24]): 80%; mortality (Heterodera zeae [25]): 20%; mortality (Heterodera zeae [26]): 20%; mortality (Heterodera zeae [27]): 80%; Activity (Heterodera zeae [28]): inactive; Activity (Heterodera zeae [29]): inactive; Activity (Heterodera zeae [30]): inactive; mortality (Heterodera zeae [31]): 20%; mortality (Heterodera zeae [32]): 40%; mortality (Heterodera zeae [33]): 30%; mortality (Heterodera zeae [34]): 20%; mortality (Heterodera zeae [35]): 50%; mortality (Heterodera zeae [36]): 30% |
| COc1ccc(C(=O)O)cc1 [p-ANISIC ACID] | inactive | 50 | inactive | inactive | inactive | 20 | 50 | inactive | 10 | 40 | inactive | inactive | 50 | 50 | 80 | 60 | 90 | 50 | 40 | 50 | Activity (Heterodera zeae [21]): inactive; Activity (Heterodera zeae [22]): inactive; mortality (Heterodera zeae [23]): 30%; mortality (Heterodera zeae [24]): 80%; mortality (Heterodera zeae [25]): 20%; mortality (Heterodera zeae [26]): 10%; mortality (Heterodera zeae [27]): 80%; Activity (Heterodera zeae [28]): inactive; Activity (Heterodera zeae [29]): inactive; Activity (Heterodera zeae [30]): inactive; mortality (Heterodera zeae [31]): 10%; mortality (Heterodera zeae [32]): 40%; mortality (Heterodera zeae [33]): 30%; mortality (Heterodera zeae [34]): 10%; mortality (Heterodera zeae [35]): 50%; mortality (Heterodera zeae [36]): 40% |
| COc1c(O)cc2oc(-c3ccc(O)c(O)c3)c(O)c(=O)c2c1O [PATULETIN] | inactive | 0 | inactive | inactive | inactive | 70 | 0 | inactive | 20 | 20 | inactive | inactive | 20 | 20 | 10 | 60 | 60 | 100 | 100 | 100 | Activity (Heterodera zeae [21]): inactive; Activity (Heterodera zeae [22]): inactive; mortality (Heterodera zeae [23]): 0%; mortality (Heterodera zeae [24]): 100%; mortality (Heterodera zeae [25]): 0%; mortality (Heterodera zeae [26]): 0%; mortality (Heterodera zeae [27]): 20%; Activity (Heterodera zeae [28]): inactive; Activity (Heterodera zeae [29]): inactive; Activity (Heterodera zeae [30]): inactive; mortality (Heterodera zeae [31]): 20%; mortality (Heterodera zeae [32]): 40%; mortality (Heterodera zeae [33]): 20%; mortality (Heterodera zeae [34]): 50%; mortality (Heterodera zeae [35]): 40%; mortality (Heterodera zeae [36]): 10% |
| COc1ccc(C(=O)O)cc1OC [VERATRIC ACID] | inactive | 50 | inactive | inactive | inactive | 50 | 50 | inactive | 10 | 80 | inactive | inactive | 50 | 50 | 80 | 60 | 90 | 100 | 100 | 100 | Activity (Heterodera zeae [21]): inactive; Activity (Heterodera zeae [22]): inactive; mortality (Heterodera zeae [23]): 30%; mortality (Heterodera zeae [25]): 20%; mortality (Heterodera zeae [26]): 10%; mortality (Heterodera zeae [27]): 80%; Activity (Heterodera zeae [28]): inactive; Activity (Heterodera zeae [29]): inactive; Activity (Heterodera zeae [30]): inactive; mortality (Heterodera zeae [31]): 10%; mortality (Heterodera zeae [32]): 80%; mortality (Heterodera zeae [33]): 60%; mortality (Heterodera zeae [34]): 50%; mortality (Heterodera zeae [35]): 100%; mortality (Heterodera zeae [36]): 40% |
